Measured values: publication PMC6585996 (Clinical Pharmacology in Drug Development, 2018)
Entries after “also recorded” stand apart in the source; their conditions may differ. Like-named read-outs stand apart in the source and are kept apart here.

What was measured:
[1] = type: in vivo, human
In short: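 Healthy adults aged 18–65 years (≥50 kg, BMI 18.5–31.0 kg/m2) were randomised 1:1 to a two-period crossover. Each received a single oral 30 mg tablet after ≥10 h fasting or within 30 min of a high-fat meal (~53% fat, ~870 calories), with a 14-day washout. Plasma was sampled predose to 168 h and assayed by protein precipitation plus LC-MS/MS (LLOQ 25 ng/mL, ULOQ 25,000 ng/mL). Parameters were noncompartmental. GLS mean ratios (90% CI) came from a mixed-effects model with treatment and period as fixed effects and participant as random.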

[2] = 10‐ and 30‐mg doses, early prototype formulations; ref Supplemental Data; cited from earlier work
[3] = Safety assessments in the phase 1 food-effect study; type: in vivo, human
[4] = single-dose oral 30 mg, fasted conditions, cited from earlier work
[5] = 30 mg with a moderate-fat meal; ref Supplemental Data; cited from earlier work
OATP = settings: cited from earlier work
[6] = cited from earlier work
serum albumin = settings: cited from earlier work
[7] = tested on: uridine diphosphate glucuronosyltransferase (UGT)1A1, UGT1A9; settings: forms glucuronic acid conjugates; minor contribution by UGT1A9; cited from earlier work
[8] = coadministered rifampin; cited from earlier work
HIV‐1 = settings: cited from earlier work
[9] = cited from earlier work; remark: listed apart in the source
[10] = cited from earlier work; remark: listed apart in the source
[11] = cited from earlier work; remark: listed apart in the source
[12] = 30-mg single oral dose, high-fat meal, n = 21
[13] = Fasted State vs High‐Fat Meal, 30-mg single dose, n = 21
[14] = high-fat meal compared with fasting state, 30 mg oral

## C[C@H]1CO[C@@H]2Cn3cc(C(=O)NCc4ccc(F)cc4F)c(=O)c(O)c3C(=O)N12 [cabotegravir, Cabotegravir]
[1]; 30 mg oral, high-fat meal vs fasting
  effect of high-fat meal on tmax and t1/2: Neither tmax nor t1/2 was affected
[1]; 30-mg single oral dose, fasted state, n = 21
  CL/F, Mean (SD): 0.218 (0.0611) L/h
[1]; [12]
  CL/F, Mean (SD): 0.191 (0.0553) L/h
  t1/2, Mean (SD): 41.1 (6.57) h
[1]; 2 hours after dosing, fasting conditions, 30 mg oral
  peak concentration of the one participant excluded from PK analysis: 0.0987 µg/mL
[1]; [13]
  AUC0‐∞, GLS Mean Ratio (90% CI): 1.14 (1.02‐1.28)
  C24, GLS Mean Ratio (90% CI): 1.17 (1.04‐1.30)
  CL/F, GLS Mean Ratio (90% CI): 0.875 (0.785‐0.977)
  Cmax, GLS Mean Ratio (90% CI): 1.14 (1.03‐1.27)
  t1/2, GLS Mean Ratio (90% CI): 0.997 (0.964‐1.03)
[1]; crossover periods, 14-day washout
  quantifiable predose concentrations: < 5 % of their respective Cmax values
[1]; high-fat meal compared with after fasting, 30 mg oral
  decrease in CL/F: 13%
[1]; [14]
  increase in maximal drug concentration: 14%
  increase in plasma area under the concentration‐time curve: 14%
[1]; human, plasma, po, 30 mg
  half-life: 41.1 h
[2]
  effect of a moderate-fat meal (30% fat, ∼670 calories) on PK: did not significantly affect
[3]; grade 2 hypoglycemia, grade 3 increased direct bilirubin
  treatment‐emergent laboratory abnormalities: 2 participants
[3]; single 30-mg oral doses
  electrocardiographic or vital sign abnormalities reported as AEs: No clinically significant electrocardiographic or vital sign abnormalities
[3]; single 30-mg oral doses, fasted and fed, healthy adults
  adverse events (grade 3/4, drug-related, serious, leading to discontinuation): No grade 3/4 adverse events (AEs), drug‐related AEs, or AEs leading to discontinuation were reported; also recorded: no AEs or serious AEs that led to discontinuation of the study drug
[4]; read-out: AUC0‐∞
  AUC(0-inf): 146 µg·h/mL
[4]
  median time to peak plasma concentration (tmax): 2 h
  plasma apparent terminal‐phase half‐life (t1/2): approximately 38.5 hours
[5]
  half‐life, geometric mean (95% confidence interval): 38.6 h
OATP
  substrate for intestinal uptake transporters such as OATP: not a substrate
[6]
  Biopharmaceutics Drug Disposition Classification System class: class 2
  passive permeability: high
Serum albumin
  binding to serum albumin: highly bound
[7]
  metabolizing enzymes: primarily metabolized by uridine diphosphate glucuronosyltransferase (UGT)1A1
[8]
  effect of rifampin on cabotegravir exposures: significantly reduced
HIV‐1
  in vitro protein‐adjusted 90% inhibitory concentration: 166 ng/mL
[9]
  dose proportionality of trough concentration: increase in proportional to dose
[9]; dose increased from 30 to 60 mg, ref Supplemental Data
  dose proportionality of AUC and Cmax: less‐than‐dose‐proportional

## Cc1nnc(C(=O)NC(C)(C)c2nc(C(=O)NCc3ccc(F)cc3)c(O)c(=O)n2C)o1 [Raltegravir]
[10]; raltegravir 400 mg twice daily with a high-fat meal
  increase in AUC from time 0 to 12 hours: 2 fold
[10]; raltegravir 1200 mg (2 × 600 mg) once daily, following a high-fat meal
  increase in AUC from time 0 to last observation: 1.9%
[10]; raltegravir 1200 mg (2 × 600 mg) once daily, following a low-fat meal
  decrease in AUC from time 0 to last observation: 42%

## C[C@@H]1CCO[C@H]2Cn3cc(C(=O)NCc4ccc(F)cc4F)c(=O)c(O)c3C(=O)N12 [Dolutegravir]
[11]; single-dose dolutegravir 50 mg with high-fat meal
  increase in plasma AUC0‐∞: 66%
[11]; single-dose dolutegravir 50 mg with low-fat meal
  increase in plasma AUC0‐∞: 33%
[11]; single-dose dolutegravir 50 mg with moderate-fat meal
  increase in plasma AUC0‐∞: 41%
